Assay [1] in a line: RPL19A-GFP modulators, yeast TOR pathway, confirmation, cell-based, S. cerevisiae, flow cytometry, cherry picks, mother/daughter gates (AID 2270;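 active = GFP response below 50% of the DMSO control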). As to conditions: S. cerevisiae RPL19A-GFP strain, 3 h, at 10 µM, stronger effect = lower value, 100 = same GFP as DMSO wells. (In general: Flow cytometry measures light scatter and fluorescence of single cells or particles in a stream.)
The nature of assay [2]: LAP4-GFP expression modulators in yeast, confirmation, cell-based, cherry picks, flow cytometry, mother/daughter gates (AID 2271;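 active = GFP response above 150% of the DMSO control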;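 also: ratio of sample to DMSO plate mean so 100% equals DMSO level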). As to conditions: S. cerevisiae LAP4-GFP strain, 3 h, at 10 µM, stronger effect = higher value, 100 means same as DMSO control. A digest of the protocol:
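Measured by: GFP by flow cytometry. Test system: GFP-fusion yeast strain. Input: yeast cells seeded at OD600 of 0.2. Timing: 30 °C, 3 h compound incubation, rotating. Buffer or medium: synthetic complete medium for yeast. Benchmarks: DMSO-only negative wells, rapamycin 400 ng/mL positive wells. Compound: 10 µM single dose.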

Assay [3] can be described thus: modulators of MEP2-GFP levels in yeast, confirmation, S. cerevisiae, flow cytometry GFP, cherry picks (AID 2272;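 active = GFP response above 150% of the DMSO control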;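 also: ratio of well signal to plate DMSO mean so 100% equals DMSO level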). As to conditions: S. cerevisiae MEP2-GFP strain, 3 h, at 10 µM, stronger effect = higher value.
Assay [4] is described as follows: AGP1-GFP expression modulators, hit retest, confirmation, cell-based, flow cytometry, S. cerevisiae, cherry picks (AID 2273).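 Also: median GFP channel fluorescence over the whole cell population gate.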 As to conditions: S. cerevisiae AGP1-GFP strain, 3 h, at 10 µM.
Assay [5] is described as follows: modulators of CIT2-GFP expression in yeast, confirmation, S. cerevisiae, GFP fusion, cherry picks, mother/daughter gates (AID 2274). As to conditions: S. cerevisiae CIT2-GFP strain, flow cytometry, 3 h, at 10 µM, stronger effect = higher value.
The mark [6] stands for this setting: measured here: daughter cell gate.
The mark [7] stands for this setting: measured here: mother cell gate.
Where [8] appears, read: measured here: daughter cell gate response.
The mark [9] stands for this setting: measured here: mother cell gate response.

SMILES strings stand for the structures. Calls of active or inactive are those of the source.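 The calls were made as follows, unless noted: active = GFP response above 150% of the DMSO level; inconclusive = fewer than 70 events counted for a yeast strain; inactive = the rest.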

Consider `O=C(O)C1CCC(NSc2ccccc2[N+](=O)[O-])CC1` (stereo unspecified), for which the GFP response vs DMSO in assay [1] is 98.2% (inactive); in assay [1] (setting [6]), 95.9%; in assay [1] (setting [7]), 95.2%; in assay [3], 96.8% (inactive). For the same compound, the results for the GFP response relative to DMSO in assay [2], in assay [2] (setting [8]) and in assay [2] (setting [9]) were 145% (inactive), 133% and 157%, respectively. Besides, the GFP response, % of DMSO is 101% (inactive) in assay [4], 97.3% (inactive) in assay [5], 99.2% in assay [5] (setting [6]) and 94.4% in assay [5] (setting [7]).

Take `S=C(Nc1ccc(Cl)cc1)Nc1ccc2cn[nH]c2c1`: the GFP response vs DMSO was 93.9% (inactive) in assay [1], 96.3% in assay [1] (setting [6]), 93.3% in assay [1] (setting [7]) and 101% (inactive) in assay [3]. Besides, the GFP response relative to DMSO is 106% (inactive) in assay [2], 108% in assay [2] (setting [8]) and 105% in assay [2] (setting [9]). Moreover, the GFP response, % of DMSO in assay [4] was 104% (inactive); in assay [5], 103% (inactive); in assay [5] (setting [6]) it was 100%; in assay [5] (setting [7]) it was 104%.

On to `C/C(=N/NC(=O)c1ccc(C(C)(C)C)cc1)c1ccccn1`, for which the GFP response vs DMSO was 110% (inactive) in assay [1], 107% in assay [1] (setting [6]), 101% in assay [1] (setting [7]) and 126% (inactive) in assay [3]. Moreover, the GFP response relative to DMSO in assay [2] is 231% (active); in assay [2] (setting [8]), 197%; in assay [2] (setting [9]), 209%. Moreover, the GFP response, % of DMSO was 90% (inactive) in assay [4], 112% (inactive) in assay [5], 115% in assay [5] (setting [6]) and 98.2% in assay [5] (setting [7]).

For `CSc1nc(N2CCN(c3ccccc3Cl)CC2)c2ccccc2n1`, the GFP response vs DMSO was 96.2% (inactive) in assay [1], 96.7% in assay [1] (setting [6]), 95.2% in assay [1] (setting [7]) and 110% (inactive) in assay [3]. Moreover, the GFP response relative to DMSO in assay [2] was 98.9% (inactive); in assay [2] (setting [8]), 101%; in assay [2] (setting [9]) it was 98.4%. The GFP response, % of DMSO in assay [4] is 102% (inactive); in assay [5] it was 97.2% (inactive); in assay [5] (setting [6]) it was 97.6%; in assay [5] (setting [7]) it was 97.1%.

With `Cc1ccc(S(=O)(=O)N2C3C=CC(C3)C2C(=O)O)cc1` (stereo unspecified), the GFP response vs DMSO in assay [1] was 96% (inactive); in assay [1] (setting [6]) it was 97.6%; in assay [1] (setting [7]) it was 95.2%; in assay [3], 106% (inactive). In addition, the values for the GFP response relative to DMSO in assay [2], in assay [2] (setting [8]) and in assay [2] (setting [9]) were 95.3% (inactive), 96% and 94.4%, respectively. Besides, the GFP response, % of DMSO in assay [4] is 98.4% (inactive); in assay [5] it was 97.2% (inactive); in assay [5] (setting [6]), 97.6%; in assay [5] (setting [7]), 98.2%.

As for `Cc1[nH]n(-c2ccccc2)c(=O)c1/C=N/Nc1nncc(-c2ccccc2)n1`, the GFP response vs DMSO was 88.1% (inactive) in assay [1], 85.8% in assay [1] (setting [6]), 88.9% in assay [1] (setting [7]) and 108% (inactive) in assay [3]. The GFP response relative to DMSO in assay [2] was 149% (inactive); in assay [2] (setting [8]) it was 137%; in assay [2] (setting [9]), 151%. The GFP response, % of DMSO in assay [4] was 110% (inactive); in assay [5], 86% (inactive); in assay [5] (setting [6]), 84.1%; in assay [5] (setting [7]), 83.8%.

For `Cc1cccn2c(=O)c(/C=C(\C#N)C(=O)NCc3ccco3)c(N3CCCCCC3)nc12`, the GFP response vs DMSO in assay [1] was 97% (inactive); in assay [1] (setting [6]), 97.3%; in assay [1] (setting [7]), 97.2%; in assay [3], 97.8% (inactive). Besides, the GFP response relative to DMSO in assay [2] was 96.2% (inactive); in assay [2] (setting [8]), 95.6%; in assay [2] (setting [9]) it was 98.3%. Moreover, the GFP response, % of DMSO is 95.4% (inactive) in assay [4], 90% (inactive) in assay [5], 89.9% in assay [5] (setting [6]) and 86.9% in assay [5] (setting [7]).

For the compound `O=C(CN1C(=O)c2cccc3cccc(c23)C1=O)N1CCCCCC1`, the GFP response vs DMSO in assay [1] is 102% (inactive); in assay [1] (setting [6]) it was 101%; in assay [1] (setting [7]) it was 101%; in assay [3] it was 94.7% (inactive). Besides, the GFP response relative to DMSO is 97% (inactive) in assay [2], 94.2% in assay [2] (setting [8]) and 98.4% in assay [2] (setting [9]). For the same compound, the GFP response, % of DMSO in assay [4] is 100% (inactive); in assay [5], 100% (inactive); in assay [5] (setting [6]), 101%; in assay [5] (setting [7]) it was 101%.

In the case of `O=C1/C(=C\c2ccccn2)SC(=S)N1Nc1ncc(C(F)(F)F)cc1Cl`, the GFP response vs DMSO in assay [1] was 99.1% (inactive); in assay [1] (setting [6]), 98.3%; in assay [1] (setting [7]), 99%; in assay [3], 102% (inactive). In addition, the GFP response relative to DMSO in assay [2] is 98.8% (inactive); in assay [2] (setting [8]), 92.2%; in assay [2] (setting [9]), 99.5%. In addition, the GFP response, % of DMSO in assay [4] is 94.9% (inactive); in assay [5], 95% (inactive); in assay [5] (setting [6]), 94.6%; in assay [5] (setting [7]) it was 93.3%.

`O=C(c1cc([N+](=O)[O-])cc([N+](=O)[O-])c1)N(Cc1nnc(-c2ccccc2Cl)o1)C1CC1`: the GFP response vs DMSO in assay [1] was 102% (inactive); in assay [1] (setting [6]) it was 101%; in assay [1] (setting [7]), 105%; in assay [3], 102% (inactive). Besides, the GFP response relative to DMSO in assay [2] is 96.2% (inactive); in assay [2] (setting [8]) it was 97.2%; in assay [2] (setting [9]), 99.3%. Further, the GFP response, % of DMSO in assay [4] is 97.2% (inactive); in assay [5], 107% (inactive); in assay [5] (setting [6]) it was 103%; in assay [5] (setting [7]) it was 109%.

Turning to `Cc1cccc(/C(N)=N/OC(=O)C23CC4CC(CC(C4)C2)C3)c1`, the GFP response vs DMSO was 102% (inactive) in assay [1], 101% in assay [1] (setting [6]), 101% in assay [1] (setting [7]) and 108% (inactive) in assay [3]. Also, the GFP response relative to DMSO was 113% (inactive) in assay [2], 108% in assay [2] (setting [8]) and 119% in assay [2] (setting [9]). The GFP response, % of DMSO was 85% (inactive) in assay [4], 123% (inactive) in assay [5], 111% in assay [5] (setting [6]) and 127% in assay [5] (setting [7]).

As for `CCCN(CCC)S(=O)(=O)c1ccc(C(=O)Nc2nnc(-c3cc(OC)cc(OC)c3)o2)cc1`, the GFP response vs DMSO in assay [1] was 98.2% (inactive); in assay [1] (setting [6]), 99.4%; in assay [1] (setting [7]) it was 99%; in assay [3], 102% (inactive). In addition, the values for the GFP response relative to DMSO in assay [2], in assay [2] (setting [8]) and in assay [2] (setting [9]) were 91.5% (inactive), 91.2% and 91.9%, respectively. Besides, the GFP response, % of DMSO in assay [4] was 93.9% (inactive); in assay [5] it was 101% (inactive); in assay [5] (setting [6]) it was 101%; in assay [5] (setting [7]), 101%.

As for `Cc1cccc(OCCCSc2nc3ccc(C)cc3[nH]2)c1`, the GFP response vs DMSO is 92% (inactive) in assay [1], 89.2% in assay [1] (setting [6]), 92.2% in assay [1] (setting [7]) and 94.7% (inactive) in assay [3]. The values for the GFP response relative to DMSO in assay [2], in assay [2] (setting [8]) and in assay [2] (setting [9]) were 124% (inactive), 115% and 127%, respectively. The GFP response, % of DMSO in assay [4] was 91.6% (inactive); in assay [5] it was 79.9% (inactive); in assay [5] (setting [6]), 77.5%; in assay [5] (setting [7]), 82.1%.

For `O=[N+]([O-])c1ccc(N2N=C(c3ccco3)CC2c2ccccc2)cc1` (stereo unspecified), the GFP response vs DMSO in assay [1] was 104% (inactive); in assay [1] (setting [6]), 104%; in assay [1] (setting [7]) it was 97.7%; in assay [3] it was 131% (inactive). Further, the GFP response relative to DMSO is 107% (inactive) in assay [2], 104% in assay [2] (setting [8]) and 108% in assay [2] (setting [9]). Also, the GFP response, % of DMSO is 99.8% (inactive) in assay [4], 105% (inactive) in assay [5], 105% in assay [5] (setting [6]) and 103% in assay [5] (setting [7]).

With `CC1CN(c2nc3ccccn3c(=O)c2/C=C(\C#N)C(N)=O)CC(C)O1` (stereo unspecified), the GFP response vs DMSO in assay [1] is 97.8% (inactive); in assay [1] (setting [6]), 97.3%; in assay [1] (setting [7]), 95.8%; in assay [3], 106% (inactive). Moreover, the GFP response relative to DMSO was 96.5% (inactive) in assay [2], 99% in assay [2] (setting [8]) and 95.4% in assay [2] (setting [9]). Besides, the GFP response, % of DMSO in assay [4] was 99.5% (inactive); in assay [5], 101% (inactive); in assay [5] (setting [6]) it was 99.3%; in assay [5] (setting [7]), 103%.

Turning to `CN(c1ccccc1)S(=O)(=O)c1ccc(C(=O)Nc2nnc(-c3ccc(F)cc3)o2)cc1`, the GFP response vs DMSO in assay [1] is 99.1% (inactive); in assay [1] (setting [6]), 102%; in assay [1] (setting [7]) it was 98.6%; in assay [3], 149% (inactive). Further, the GFP response relative to DMSO was 122% (inactive) in assay [2], 128% in assay [2] (setting [8]) and 120% in assay [2] (setting [9]). For the same compound, the GFP response, % of DMSO is 106% (inactive) in assay [4], 131% (inactive) in assay [5], 133% in assay [5] (setting [6]) and 128% in assay [5] (setting [7]).

For the origin of these results see PubChem BioAssay.
